Measurements as given in ChEMBL document CHEMBL5030521, “Design, Synthesis, and Characterization of Novel sn-1 Heterocyclic DAG-Lactones as PKC Activators” (J Med Chem, 2021).
Calls of active or inactive are those of the source.

Assays:
[1] = biological target: T1, Protein kinase C alpha type (Homo sapiens, UniProt P17252); assay: Displacement of [3H]-PDBu from recombinant human PKCalpha at 30 uM by scintillation counter method relative to control
In short: (§1)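 Competition of 2 nM [3H]PDBu by test ligand at a single fixed concentration (value in line); 50 mM Tris-HCl pH 7.4, 100 μg/mL porcine brain phosphatidylserine, 5 mg/mL bovine IgG, 0.003% Tx-100, 20 ng/tube enzyme; 0.1 mM Ca2+ for PKCα, 1 mM EGTA for PKCε. 5 min at 37 °C, PEG precipitation, bound and free counted separately; nonspecific with 10 μM cold PDBu; triplicates.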

[2] = biological target: T2, Protein kinase C epsilon type (Homo sapiens) (UniProt Q02156); assay: Activation of GFP-fused PKCepsilon in HeLa cells assessed as translocation of PKCepsilon from cytosol to membrane measured after 30 mins by DAPI staining based fluorescence microscopy; type: subcellular
T2 sequence (whole entry): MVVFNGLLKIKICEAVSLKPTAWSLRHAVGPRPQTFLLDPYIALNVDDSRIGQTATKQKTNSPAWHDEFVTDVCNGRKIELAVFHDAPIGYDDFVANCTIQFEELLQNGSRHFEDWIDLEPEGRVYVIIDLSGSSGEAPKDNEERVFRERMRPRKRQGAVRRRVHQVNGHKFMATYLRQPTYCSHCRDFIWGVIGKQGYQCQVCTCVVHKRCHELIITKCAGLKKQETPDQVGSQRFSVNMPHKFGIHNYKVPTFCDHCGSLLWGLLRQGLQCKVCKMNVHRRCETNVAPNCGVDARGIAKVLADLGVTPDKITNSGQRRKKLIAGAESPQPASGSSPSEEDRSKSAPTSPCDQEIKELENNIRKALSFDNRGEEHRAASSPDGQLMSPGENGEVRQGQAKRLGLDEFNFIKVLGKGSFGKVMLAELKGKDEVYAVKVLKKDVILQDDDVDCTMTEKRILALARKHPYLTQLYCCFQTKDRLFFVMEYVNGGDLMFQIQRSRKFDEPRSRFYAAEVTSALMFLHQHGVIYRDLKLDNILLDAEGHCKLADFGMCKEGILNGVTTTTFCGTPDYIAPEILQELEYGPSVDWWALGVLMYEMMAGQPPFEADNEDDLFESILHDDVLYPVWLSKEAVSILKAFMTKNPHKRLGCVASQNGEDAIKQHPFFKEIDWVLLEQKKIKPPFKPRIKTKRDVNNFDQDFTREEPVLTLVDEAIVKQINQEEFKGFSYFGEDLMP
In short: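 HeLa cells transfected with pEGFP-N1-PKCε, plated on coverslips, serum-starved 24 h after 24 h, then treated 30 min; methanol-fixed, DAPI counterstained, imaged by fluorescence microscopy. Membrane/cytosol ratio from line intensity profiles across ~10–15 cells/group, operator blinded; mean ± SD; PMA 100 nM as control.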

A549 [3] = assay: Induction of ruffle formation in human A549 cells transfected with PKCepsilon siRNA at 1 microM incubated for 30 mins using phalloidin-rhodamine staining based microscopic analysis; type: functional, cell-based
In short: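 A549 cells transfected with PKCε siRNA duplexes (two sequences) or nontarget control; 48 h later treated 1 μM for 30 min, formaldehyde-fixed, phalloidin-rhodamine stained; ruffle area/cell by intensity thresholding. Knockdown checked by Q-PCR mRNA and Western blot.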

[4] = biological target: T3, Protein kinase C epsilon type (Homo sapiens, UniProt Q02156); assay: Displacement of [3H]-PDBu from recombinant human PKCepsilon by scintillation counter method
T3 sequence (Q02156 whole entry): T2 sequence (whole entry)
In short: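 PKCε with 2 nM [3H]PDBu plus increasing competitor concentrations, in 50 mM Tris-HCl pH 7.4, 100 μg/mL phosphatidylserine, 1 mM EGTA, 5 mg/mL bovine IgG, 0.003% Tx-100, 20 ng/tube enzyme; 37 °C 5 min, then PEG precipitation and counting of pellet and supernatant. Nonspecific binding from 10 μM unlabeled PDBu. Ki derived from competition-curve ID50; mean ± SEM of three experiments, triplicate points.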

[5] = biological target: T1, Protein kinase C alpha type; assay: Displacement of [3H]-PDBu from recombinant human PKCalpha by scintillation counter method
In short: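 [3H]PDBu (2 nM) competition with increasing ligand in 50 mM Tris-HCl pH 7.4, 100 μg/mL porcine brain phosphatidylserine, 0.1 mM Ca2+ (PKCα), 5 mg/mL bovine IgG, 0.003% Triton X-100, 20 ng enzyme/tube; nonspecific with 10 μM PDBu. 37 °C 5 min, PEG precipitation, bound and free counted by scintillation. Triplicates; Ki from ID50; three experiments, mean ± SEM.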

[6] = biological target: T2, Protein kinase C epsilon type (Homo sapiens); assay: Displacement of [3H]-PDBu from recombinant human PKCepsilon at 10 uM by scintillation counter method relative to control; in short: as §1
[7] = biological target: T2, Protein kinase C epsilon type (Homo sapiens); assay: Displacement of [3H]-PDBu from recombinant human PKCepsilon at 30 uM by scintillation counter method relative to control; in short: as §1
[8] = biological target: T1, Protein kinase C alpha type; assay: Activation of GFP-fused PKCalpha in HeLa cells assessed as […] from cytosol to membrane measured after 30 mins by DAPI staining based fluorescence microscopy; type: subcellular; conditions: filed as activator
In short: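 HeLa cells (5 × 10^4) transfected with pEGFP-N1-PKCα or -PKCε, plated on coverslips; after 24 h serum-starved 24 h, then treated 30 min. Methanol-fixed, DAPI-counterstained, imaged by fluorescence microscopy. Line scans across cytoplasm (~10–15 cells/group) give membrane/cytosol fluorescence ratio; operator blinded; mean ± SD.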

A549 [9] = assay: Induction of ruffle formation in human A549 cells at 1 microM incubated for 30 mins using phalloidin-rhodamine staining based microscopic analysis; type: functional, cell-based
In short: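 Serum-starved (24 h) A549 cells at low confluence on coverslips treated 30 min at 1 μM; fixed in 4% formaldehyde, F-actin stained with phalloidin-rhodamine, DAPI nuclei. Five random fields scored; ruffle area per cell by intensity thresholding.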

`CC(C)=C1CC(CO)(Cn2nnc(-c3ccccc3)n2)OC1=O` (centres undefined) was tested, and the inhibition [1] was 23.5% and the Activity [2] was “inactive”.
With `Cc1cc(OCC2(CO)C/C(=C\CC(CC(C)C)CC(C)C)C(=O)O2)no1` (centres undefined) the Activity (A549 [3]) was “inactive”, the Ki [4] was 33.6 nM and the Ki [5] was 79.3 nM.
For `Cc1ccc(-c2cn(CC3(CO)C/C(=C\CC(CC(C)C)CC(C)C)C(=O)O3)nn2)cc1` (centres undefined), the Activity [2] was “inactive” and the inhibition [6] was 17%.
`CC(C)=C1CC(CO)(COc2cc(C)on2)OC1=O` (centres undefined) gave an inhibition [1] of 31.3%.
In the case of `CC(C)CC(C/C=C1\CC(CO)(Cn2nnc(-c3ccccc3)n2)OC1=O)CC(C)C` (centres undefined), the inhibition [1] is reported as 37.5% and the inhibition [7] is reported as 69.2%.
With `CC(C)=C1CC(CO)(Cn2cc(-c3ccc(C)cc3)nn2)OC1=O` (centres undefined) the inhibition [1] was 11.7% and the Activity [2] was “inactive”.
In the case of `CCCCCCCCCCCCCC(=O)O[C@@H]1[C@@H](C)[C@@]2(O)[C@@H](C=C(CO)C[C@]3(O)C(=O)C(C)=C[C@@H]23)[C@@H]2C(C)(C)[C@]12OC(C)=O`, the Activity [8] is reported as “Active” and the Activity [2] is reported as “inactive”.
`CC(C)CC(C/C=C1\CC(CO)(COC(=O)C(C)(C)C)OC1=O)CC(C)C` (centres undefined) was tested, and the Activity (A549 [3]) was “inactive”, the Ki [4] was 1.89 nM and the fold change (FC) ([2]; filed as activator) was 43. The Ki [5] was 23.6 nM and the Activity (A549 [9]) was “Active”.
